Source: ChEMBL document CHEMBL3616459, “Antimicrobial peptides with potential for biofilm eradication: synthesis and structure activity relationship studies of battacin peptides” (J Med Chem, 2015)
≈ marks a conversion by molar mass, not a printed value. Positions of bridges follow the written chain, without caps; N, C: chain ends. Non-standard residues stand in square brackets, D forms with d. Residues, ends and D or L forms follow the SMILES beside them. *: point of attachment. Myristoyl = CCCCCCCCCCCCCC(=O)*; X1 = CC(C)=CCC/C(C)=C/C(=O)*; dDab = NCC[C@@H](N)C(=O)O; X2 = CCC(C)CCC(O)CC(=O)*; Dab = NCC[C@H](N)C(=O)O

What was measured:
Erwinia amylovora [1] = assay: Antimicrobial activity against Erwinia amylovora 1501 after 24 hrs by spectrophotometry; format: functional; conditions: Erwinia amylovora, 1501, 24 h
In short: (§1)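 Broth microdilution in Luria broth. Overnight culture from a single colony, grown at 28 °C (Ea1501, Psa) or 37 °C (E. coli, S. aureus), adjusted to OD600 0.6. Peptide dissolved in LB with 0.5% acetic acid as a dilution series; 50 μL peptide plus 50 μL culture per well, triplicates.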

Erwinia amylovora [2] = assay: Antimicrobial activity against streptomycin-resistant Erwinia amylovora after 24 hrs by spectrophotometry; format: functional
In short: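 Broth microdilution in Luria broth; overnight culture grown at 28 °C, adjusted to OD600 0.6, mixed 1:1 with a dilution series of peptide prepared in LB containing 0.5% acetic acid. Three replicates per concentration.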

[3] = Hemolytic activity in mouse erythrocytes at 100 uM after 1 hr by spectrophotometry; format: ADME, cell-based, Erythrocyte; conditions: read-out: Activity
In short: (§2)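 100 μL peptide (1 μM–1 mM in Tris buffer) plus 100 μL cells, incubated 1 h at 37 °C, triplicates. After centrifugation, supernatant A540 read. Percent hemolysis calculated relative to buffer (0%) and 0.1% Triton X-100 (100%) controls.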

Staphylococcus aureus = assay: Antimicrobial activity against Staphylococcus aureus after 24 hrs by spectrophotometry; format: functional; in short: as §1
[4] = Antimicrobial activity against Pseudomonas syringae pv. actinidiae 16027 after 24 hrs by spectrophotometry; format: functional; conditions: Pseudomonas syringae, 16027, 24 h; in short: as §1
Escherichia coli = assay: Antimicrobial activity against Escherichia coli after 24 hrs by spectrophotometry; format: functional; in short: as §1
Pseudomonas aeruginosa = assay: Antimicrobial activity against Pseudomonas aeruginosa after 24 hrs by spectrophotometry; format: functional
[5] = Hemolytic activity in mouse erythrocytes at 100 uM to 1 mM after 1 hr by spectrophotometry; format: ADME, cell-based, Erythrocyte; conditions: read-out: Activity; in short: as §2

| Molecule | MIC (Erwinia amylovora [1]) | MIC (Erwinia amylovora [2]) | hemolysis at 1 h, 100 µM [3] | MIC (Staphylococcus aureus) | MIC [4] | MIC (Escherichia coli) | MIC (Pseudomonas aeruginosa) | hemolysis at 1 h, 100 µM [5] |
| --- | --- | --- | --- | --- | --- | --- | --- | --- |
| CC(C)C[C@@H]1NC(=O)[C@H](CCN)NC(=O)[C@H](CCN)NC(=O)[C@@H](Cc2ccccc2)NC(=O)[C@H](CC(C)C)NC(=O)[C@H](CCN)NC(=O)[C@@H](NC(=O)[C@@H](CCN)NC(=O)OCC2c3ccccc3-c3ccccc32)CCNC1=O | 19 µM (≈ 20.8 µg/mL) | 32 µM (≈ 35.1 µg/mL) | 41% | 2 µM (≈ 2.19 µg/mL) | 19 µM (≈ 20.8 µg/mL) | 19 µM (≈ 20.8 µg/mL) | 2 µM (≈ 2.19 µg/mL) |  |
| CCC(C)CCC(=O)N[C@H](CCN)C(=O)N[C@H]1CCNC(=O)[C@H](CC(C)C)NC(=O)[C@H](CCN)NC(=O)[C@H](CCN)NC(=O)[C@@H](Cc2ccccc2)NC(=O)[C@H](CC(C)C)NC(=O)[C@H](CCN)NC1=O (some centres undefined) | 15 µM (≈ 14.8 µg/mL) | 25 µM (≈ 24.7 µg/mL) |  | 101 µM (≈ 99.6 µg/mL) | 5 µM (≈ 4.93 µg/mL) | 15 µM (≈ 14.8 µg/mL) | 2.5 µM (≈ 2.47 µg/mL) | 2.02% |
| CC(C)=CCC/C(C)=C/C(=O)N[C@H](CCN)C(=O)N[C@H]1CCNC(=O)[C@H](CC(C)C)NC(=O)[C@H](CCN)NC(=O)[C@H](CCN)NC(=O)[C@@H](Cc2ccccc2)NC(=O)[C@H](CC(C)C)NC(=O)[C@H](CCN)NC1=O | 98 µM (≈ 100 µg/mL) | 488 µM (≈ 500 µg/mL) |  | 98 µM (≈ 100 µg/mL) | 49 µM (≈ 50.2 µg/mL) | 98 µM (≈ 100 µg/mL) | 10 µM (≈ 10.2 µg/mL) |  |
| CCCCCCCCCCCCCC(=O)N[C@H](CCN)C(=O)N[C@H]1CCNC(=O)[C@H](CC(C)C)NC(=O)[C@H](CCN)NC(=O)[C@H](CCN)NC(=O)[C@@H](Cc2ccccc2)NC(=O)[C@H](CC(C)C)NC(=O)[C@H](CCN)NC1=O | 92 µM (≈ 99.8 µg/mL) | 23 µM (≈ 24.9 µg/mL) |  | 92 µM (≈ 99.8 µg/mL) | 46 µM (≈ 49.9 µg/mL) | 92 µM (≈ 99.8 µg/mL) | 92 µM (≈ 99.8 µg/mL) |  |
| CCCCCCCCCCCCCC(=O)N[C@H](CCCCN)C(=O)N[C@H]1CCCCNC(=O)[C@H](CC(C)C)NC(=O)[C@H](CCCCN)NC(=O)[C@H](CCCCN)NC(=O)[C@@H](Cc2ccccc2)NC(=O)[C@H](CC(C)C)NC(=O)[C@H](CCCCN)NC1=O | 81 µM (≈ 99.2 µg/mL) | 20 µM (≈ 24.5 µg/mL) |  | 81 µM (≈ 99.2 µg/mL) | 12 µM (≈ 14.7 µg/mL) | 81 µM (≈ 99.2 µg/mL) | 409 µM (≈ 501 µg/mL) |  |
| CCC(C)CCC(=O)N[C@H](CCN)C(=O)N[C@@H](CCN)C(=O)N[C@@H](CCN)C(=O)N[C@@H](CC(C)C)C(=O)N[C@H](Cc1ccccc1)C(=O)N[C@@H](CCN)C(=O)N[C@@H](CCN)C(=O)N[C@@H](C)C(=O)O (some centres undefined) |  |  |  | 5 µM (≈ 4.81 µg/mL) | 10 µM (≈ 9.62 µg/mL) | 15 µM (≈ 14.4 µg/mL) | 5 µM (≈ 4.81 µg/mL) |  |
| CCC(C)CCC(=O)N[C@H](CCN)C(=O)N[C@@H](CCN)C(=O)N[C@@H](CCN)C(=O)N[C@@H](CC(C)C)C(=O)N[C@H](Cc1ccccc1)C(=O)N[C@@H](CCN)C(=O)N[C@@H](C)C(=O)N[C@@H](CC(C)C)C(=O)O (some centres undefined) |  |  |  | 5 µM (≈ 4.88 µg/mL) | 2.5 µM (≈ 2.44 µg/mL) | 5 µM (≈ 4.88 µg/mL) | 5 µM (≈ 4.88 µg/mL) |  |
| CCC(C)CCC(=O)N[C@H](CCN)C(=O)N[C@@H](CCN)C(=O)N[C@@H](CCN)C(=O)N[C@@H](CC(C)C)C(=O)N[C@H](Cc1ccccc1)C(=O)N[C@@H](C)C(=O)N[C@@H](CCN)C(=O)N[C@@H](CC(C)C)C(=O)O (some centres undefined) |  |  |  | 500 µM (≈ 488 µg/mL) | 100 µM (≈ 97.5 µg/mL) | 100 µM (≈ 97.5 µg/mL) | 50 µM (≈ 48.8 µg/mL) |  |
| CCC(C)CCC(=O)N[C@H](CCN)C(=O)N[C@@H](CCN)C(=O)N[C@@H](CCN)C(=O)N[C@@H](CC(C)C)C(=O)N[C@@H](C)C(=O)N[C@@H](CCN)C(=O)N[C@@H](CCN)C(=O)N[C@@H](CC(C)C)C(=O)O (some centres undefined) |  |  |  | 25 µM (≈ 23.2 µg/mL) | > 1000 µM | 25 µM (≈ 23.2 µg/mL) | > 1000 µM |  |
| CCC(C)CCC(=O)N[C@H](CCN)C(=O)N[C@@H](CCN)C(=O)N[C@@H](CCN)C(=O)N[C@@H](C)C(=O)N[C@H](Cc1ccccc1)C(=O)N[C@@H](CCN)C(=O)N[C@@H](CCN)C(=O)N[C@@H](CC(C)C)C(=O)O (some centres undefined) |  |  |  | > 1000 µM | > 1000 µM | 500 µM (≈ 481 µg/mL) | > 1000 µM |  |
| CCC(C)CCC(=O)N[C@H](CCN)C(=O)N[C@@H](CCN)C(=O)N[C@@H](C)C(=O)N[C@@H](CC(C)C)C(=O)N[C@H](Cc1ccccc1)C(=O)N[C@@H](CCN)C(=O)N[C@@H](CCN)C(=O)N[C@@H](CC(C)C)C(=O)O (some centres undefined) |  |  |  | 25 µM (≈ 24.4 µg/mL) | 25 µM (≈ 24.4 µg/mL) | 25 µM (≈ 24.4 µg/mL) | 10 µM (≈ 9.75 µg/mL) |  |
| CCC(C)CCC(=O)N[C@H](CCN)C(=O)N[C@@H](C)C(=O)N[C@@H](CCN)C(=O)N[C@@H](CC(C)C)C(=O)N[C@H](Cc1ccccc1)C(=O)N[C@@H](CCN)C(=O)N[C@@H](CCN)C(=O)N[C@@H](CC(C)C)C(=O)O (some centres undefined) |  |  |  | 2.5 µM (≈ 2.44 µg/mL) | 2.5 µM (≈ 2.44 µg/mL) | 25 µM (≈ 24.4 µg/mL) | 2.5 µM (≈ 2.44 µg/mL) |  |
| CCC(C)CCC(=O)N[C@@H](C)C(=O)N[C@@H](CCN)C(=O)N[C@@H](CCN)C(=O)N[C@@H](CC(C)C)C(=O)N[C@H](Cc1ccccc1)C(=O)N[C@@H](CCN)C(=O)N[C@@H](CCN)C(=O)N[C@@H](CC(C)C)C(=O)O (some centres undefined) |  |  |  | > 1000 µM | 100 µM (≈ 97.5 µg/mL) | 500 µM (≈ 488 µg/mL) | 25 µM (≈ 24.4 µg/mL) |  |
| CC(C)CCCC(=O)N[C@H](CCN)C(=O)N[C@@H](CCN)C(=O)N[C@@H](CC(C)C)C(=O)N[C@H](Cc1ccccc1)C(=O)N[C@@H](CCN)C(N)=O |  |  |  | 2.5 µM (≈ 1.72 µg/mL) | 1 µM (≈ 0.69 µg/mL) | 10 µM (≈ 6.9 µg/mL) | 1 µM (≈ 0.69 µg/mL) | 1.14% |
| CC(C)C[C@H](NC(=O)[C@H](CCN)NC(=O)[C@H](CCN)NC(=O)[C@@H](Cc1ccccc1)NC(=O)[C@H](CC(C)C)NC(=O)[C@H](CCN)NC(=O)[C@H](CCN)NC(=O)[C@H](N)CCN)C(N)=O (H-[dDab][Dab][Dab]L[dF][Dab][Dab]L-NH2) |  |  |  | > 1000 µM | 5 µM (≈ 4.46 µg/mL) | 100 µM (≈ 89.1 µg/mL) | 2.5 µM (≈ 2.23 µg/mL) |  |
| CCCCCCCCCCCCCC(=O)N[C@H](CCN)C(=O)N[C@@H](CCN)C(=O)N[C@@H](CCN)C(=O)N[C@@H](CC(C)C)C(=O)N[C@H](Cc1ccccc1)C(=O)N[C@@H](CCN)C(=O)N[C@@H](CCN)C(=O)N[C@@H](CC(C)C)C(N)=O (Myristoyl-[dDab][Dab][Dab]L[dF][Dab][Dab]L-NH2) | 9 µM (≈ 9.91 µg/mL) | 14 µM (≈ 15.4 µg/mL) |  | 5 µM (≈ 5.51 µg/mL) | 14 µM (≈ 15.4 µg/mL) | 5 µM (≈ 5.51 µg/mL) | 14 µM (≈ 15.4 µg/mL) | 76.9% |
| CCCCCCCCCCCCCC(=O)N[C@H](CCCCN)C(=O)N[C@@H](CCCCN)C(=O)N[C@@H](CCCCN)C(=O)N[C@@H](CC(C)C)C(=O)N[C@H](Cc1ccccc1)C(=O)N[C@@H](CCCCN)C(=O)N[C@@H](CCCCN)C(=O)N[C@@H](CC(C)C)C(N)=O (Myristoyl-[dK]KKL[dF]KKL-NH2) | 12 µM (≈ 14.9 µg/mL) | 12 µM (≈ 14.9 µg/mL) |  | 1 µM (≈ 1.24 µg/mL) | 12 µM (≈ 14.9 µg/mL) | 12 µM (≈ 14.9 µg/mL) | 12 µM (≈ 14.9 µg/mL) |  |
| CC(C)=CCC/C(C)=C/C(=O)N[C@H](CCN)C(=O)N[C@@H](CCN)C(=O)N[C@@H](CCN)C(=O)N[C@@H](CC(C)C)C(=O)N[C@H](Cc1ccccc1)C(=O)N[C@@H](CCN)C(=O)N[C@@H](CCN)C(=O)N[C@@H](CC(C)C)C(N)=O (X1-[dDab][Dab][Dab]L[dF][Dab][Dab]L-NH2) | 24 µM (≈ 25 µg/mL) | 48 µM (≈ 50 µg/mL) |  | 48 µM (≈ 50 µg/mL) | 14 µM (≈ 14.6 µg/mL) | 24 µM (≈ 25 µg/mL) | 48 µM (≈ 50 µg/mL) |  |
| CCC(C)CCC(O)CC(=O)N[C@H](CCN)C(=O)N[C@H]1CCNC(=O)[C@H](CC(C)C)NC(=O)[C@H](CCN)NC(=O)[C@H](CCN)NC(=O)[C@@H](Cc2ccccc2)NC(=O)[C@H](CC(C)C)NC(=O)[C@H](CCN)NC1=O (some centres undefined) (X2-[dDab][Dab][Dab]L[dF][Dab][Dab]L; lactam 2-C) | 24 µM (≈ 24.7 µg/mL) | 24 µM (≈ 24.7 µg/mL) |  | > 50 µM | 5 µM (≈ 5.15 µg/mL) | 10 µM (≈ 10.3 µg/mL) | 5 µM (≈ 5.15 µg/mL) |  |
| CN[C@@H]1[C@H](O[C@H]2[C@H](O[C@H]3[C@H](O)[C@@H](O)[C@H](N=C(N)N)[C@@H](O)[C@@H]3N=C(N)N)O[C@@H](C)[C@]2(O)C=O)O[C@@H](CO)[C@H](O)[C@H]1O [STREPTOMYCIN] | 1 µM (≈ 0.582 µg/mL) | 500 µM (≈ 291 µg/mL) |  |  | 1 µM (≈ 0.582 µg/mL) | 1 µM (≈ 0.582 µg/mL) |  |  |
| GENTAMICIN |  |  |  | 2.5 µM |  |  | < 1 µM |  |
